# Rows were chosen to be rich in hits. Some 2.3% of all compounds tested hit in one or more screens of this group.
# SR-BI HDL uptake – inhibitors of mouse SR-BI mediated HDL lipid uptake; Q61009; actives 0.96% (n = 320,000); AID 488896; inhibition, % at 12.5 µM; ldlA[mSR-BI] CHO cells, DiI-HDL uptake fluorescence, 3 h;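 active means mean replicate inhibition of at least 70% and a set share of replicates each scoring 70 or more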;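 further: 0% = median of neutral control wells and 100% = median of positive control wells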
# CAL PDZ FP-1 – blocks peptide binding to human CAL PDZ domain; purified CAL PDZ, TMR-peptide fluorescence polarization, 1 h; AID 504414; inhibition, % at 20 µM; actives 0.02% (n = 330,000);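 active means highest replicate inhibition of at least 40%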;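 further: plate controls were DMSO neutral control wells for no effect and unlabeled competitor peptide control wells for full effect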
#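 Material: tagged CAL PDZ domain; buffer or medium: 25 mM sodium phosphate pH 7.4, 150 mM NaCl, TCEP, IgG, Thesit; compound dosing: single point, 20 µM; schedule: 1 h incubation at room temperature before polarization reading; measured by: FP readout, S and P plane fluorescence; read-out basis: percent inhibition from loss of millipolarization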
# ATG4B inhibitor – inhibitors of human ATG4B cysteine protease; Q9Y4P1; ATG4B cleavage of LC3-PLA2, NBD-HPC fluorescence, 1 h; inhibition, % at 8.33 µM; actives 0.51% (n = 340,000); AID 504462; in the data active means inhibition above about 40%
# Target sequence (Q9Y4P1 whole entry, looked up): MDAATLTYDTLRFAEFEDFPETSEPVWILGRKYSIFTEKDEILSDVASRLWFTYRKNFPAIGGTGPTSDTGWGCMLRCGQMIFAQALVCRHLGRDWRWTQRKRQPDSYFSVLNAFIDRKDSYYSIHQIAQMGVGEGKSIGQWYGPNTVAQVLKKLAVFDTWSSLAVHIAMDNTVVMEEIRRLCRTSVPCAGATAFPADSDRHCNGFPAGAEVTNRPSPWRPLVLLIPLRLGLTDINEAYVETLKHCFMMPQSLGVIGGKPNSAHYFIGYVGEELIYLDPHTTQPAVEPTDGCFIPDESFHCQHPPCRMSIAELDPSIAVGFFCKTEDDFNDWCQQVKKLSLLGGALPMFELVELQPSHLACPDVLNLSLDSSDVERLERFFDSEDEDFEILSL
# SR-BI uptake up – enhances SR-BI lipid uptake from DiI-HDL; AID 504775; actives 0.096% (n = 320,000); CHO ldlA[mSR-BI] cells, DiI-HDL uptake fluorescence, 3 h; 100 = double the neutral-control signal; activation, % at 12.5 µM;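 active means mean replicate activation of at least 60% and every replicate at or above 60%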;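 further: 0% = median plate neutral-control signal and 100% = twice that signal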
#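 Assay system: CHO ldlA[mSR-BI] cells, LDL receptor-null, SR-BI overexpressing; medium: Ham's F12 with 0.5% BSA, HEPES 25 mM, pH 7.4; also added: DiI-HDL 10 µg/mL; timing: 3 h uptake period with compound, 37 °C; signal: DiI fluorescence, bottom read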
# CAL PDZ FP-2 – blocks peptide binding to the human CAL PDZ domain | inhibition, % at 24.9 µM | AID 602252 | Q9HD26 | actives 0.92% (n = 300,000) | purified CAL PDZ, TMR-peptide fluorescence polarization, 1 h;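 active means mean inhibition of at least 30% with at least half of replicates also reaching 30%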;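 further: 0% = DMSO neutral control and 100% = excess unlabeled competitor peptide PRC23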
# ATG4B confirm – ATG4B (human) inhibition, single-dose confirmed; actives 92% (n = 320); shares compounds with ATG4B inhibitor; AID 504757; inhibition, % at 8.33 µM; ATG4B protease fluorescent substrate cleavage assay; in the data active means inhibition above about 39%
# PLA2 ctr – PLA2 (human) inhibition in ATG4B counter-screen; shares compounds with ATG4B inhibitor; purified PLA2, NBD-C6-HPC fluorescence, 45 min; inhibition, % at 8.33 µM; actives 66% (n = 1,600); in the data active means inhibition above about 50%
# Target sequence (P04054 whole entry, looked up): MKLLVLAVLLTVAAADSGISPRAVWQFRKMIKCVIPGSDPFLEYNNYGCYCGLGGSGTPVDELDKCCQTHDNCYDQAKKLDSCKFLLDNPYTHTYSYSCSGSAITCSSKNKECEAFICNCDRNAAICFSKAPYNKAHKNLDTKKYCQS
# * = called active by the depositor; nt = no result shown.
SMILES,SR-BI HDL uptake,CAL PDZ FP-1,ATG4B inhibitor,SR-BI uptake up,CAL PDZ FP-2,PLA2 ctr,others
COc1ccc(CN2C(=O)c3ccccc3C(/C=N\OCc3ccc(F)cc3)C2=O)cc1 (configuration not stated),39,0,60*,-39,nt,75*,
Cc1ccc(NC(=S)NC2CCN(Cc3ccccc3)CC2)cc1,-24,-1,-7,24,1,nt,
O=C(Nc1ccc2ccccc2c1)c1ccccc1F,-4,0,-3,4,nt,nt,
COc1ccc(C(=O)/C=C/c2ccc(OCc3ccccc3)cc2)cc1CSCC(=O)O,8,-6,49*,-8,-7,69*,
CC(C)c1ccc(NC(=O)NCc2ccc(F)cc2)cc1,13,-2,61*,-13,-1,67*,
O=C(CN1C(=O)COc2ccccc21)NCCCN1CCc2ccccc2C1,-28,-3,76*,28,-1,-12,
CCOc1cc(C2NN=C(c3ccc(C)cc3)S2)ccc1O (configuration not stated),15,-1,-11,-15,3,nt,
Cc1nn(Cc2c(F)c(F)c(F)c(F)c2F)c(C)c1NC(=O)c1cccc(COc2ccccc2Cl)c1,59,-2,63*,-59,nt,56*,
CC(C)CN(C(=O)CSc1nc2ccccc2[nH]1)C1CCS(=O)(=O)C1 (configuration not stated),-17,0,-4,17,-4,nt,
Nc1c(C(=O)Nc2ccccc2F)sc2nc(-c3ccco3)ccc12,3,1,47*,-3,-2,3,
COc1ccc(NC(=O)C2CCCN(CCCc3ccccc3)C2)cc1OCC(C)C (configuration not stated),16,-1,2,-16,nt,nt,
COc1ccc(NS(=O)(=O)c2c(C)cc(C)cc2C)cc1,-30,0,-9,30,-3,nt,
Cc1cc(C(=O)O)ccc1N=Cc1c(O)ccc2ccccc12,-17,0,1,17,-6,nt,
CCc1c(C)sc(NC(=S)N2CC(C)OC(C)C2)c1C(=O)OC (configuration not stated),26,1,-8,-26,0,nt,
CN1CCC(=O)N(CCOc2ccccc2)CC1,-26,0,3,26,-2,nt,
Cc1cccc(NC(=O)CSCC(=O)N2CCN(C(=O)c3ccco3)CC2)c1,-8,-1,-1,8,nt,nt,
O=Cc1cc(N=Nc2ccccc2Cl)ccc1O,9,-2,56*,-9,-4,77*,
CCCCOc1cccc(C(=O)NC(=S)Nc2cccc(NC(=O)c3ccccc3Cl)c2)c1,59,0,4,-59,-42,nt,
COc1ccc(Cc2nnc(NC(=O)c3cccc([N+](=O)[O-])c3)s2)cc1,-6,0,51*,6,-7,5,
C=C(C)COc1ccc(-c2ncncc2-c2ccccc2)c(O)c1,30,2,-6,-30,-5,nt,
Cc1ccc(-n2c(C)cc(C(=O)COC(=O)c3ccc[nH]c3=O)c2C)cc1C,37,-2,45*,-37,4,6,
CCC(=O)N1CCN(c2nc(CC)nc3sc4c(c23)CCCC4)CC1,26,-1,54*,-26,-3,64*,
Cc1ccc(NC(=O)c2csc(-c3ccccc3)c2C)cc1,14,0,-4,-14,0,nt,
COc1ccc(Br)cc1/C=C(\C(=O)O)c1ccc(S(=O)(=O)N2CCCC2)s1,32,-2,67*,-32,-12,76*,
CON(C)C(=O)CC(CN(Cc1ccccc1)C(=O)OC(C)(C)C)c1ccc(Cl)cc1 (configuration not stated),-5,-1,53*,5,-2,79*,
SMILES,SR-BI HDL uptake,CAL PDZ FP-1,ATG4B inhibitor,SR-BI uptake up,CAL PDZ FP-2,PLA2 ctr,others
Cc1ccc(/C=c2\sc3nc(-c4ccccc4Br)nn3c2=O)o1,2,-1,48*,-2,nt,-7,
Cc1cc(NC(=O)CSc2nnc(-c3ccc(O)cc3)o2)no1,nt,-3,-13,nt,0,nt,
COc1ccc(/C=C2/SC(=S)N(Cc3ccccc3)C2=O)cc1O,0,0,1,0,4,nt,
CCOC(=O)c1[nH]c2ccc(OC)cc2c1NC(=S)N1CCN(c2ccc(F)cc2)CC1,25,-1,31,-25,-4,nt,
O=C1/C(=C\c2cc(Cl)c(O)c(Cl)c2)SC(=S)N1Cc1ccccc1,-1,-7,44*,1,-41,60*,
O=C(CN1CCN(C(=O)C2CCN(C(=O)/C=C/c3ccccc3)CC2)CC1)Nc1ccc(F)cc1,20,-2,-8,-20,-1,nt,
CC1CC=CCC1(CO)CO (configuration not stated),-13,0,7,13,-2,nt,
O=c1c2ccccc2nc(SCc2ccc([N+](=O)[O-])cc2)n1-c1ccccc1,39,nt,40*,-39,3,50,
CCCCCOc1ccc(CSC(=N)N)cc1[N+](=O)[O-],28,0,64*,-28,-7,61*,
O=C(Nc1ccccc1Cc1ccccc1)c1ccccc1NS(=O)(=O)c1ccc(Cl)s1,-10,0,82*,10,nt,83*,
Cc1ccc(O)c(C(CC(=O)NCc2ccco2)c2ccccc2)c1 (configuration not stated),-16,-4,-23,16,-8,nt,
COc1ccc(C2=NNC(c3cccs3)=Nc3ccc(OC)cc32)cc1,13,0,55*,-13,-2,60*,
Cc1ccc(C)c(Cn2c3ccccc3c3cnn(CC(=O)NCCCN4CCCCC4)c(=O)c32)c1,1,-2,-9,-1,-7,nt,
COc1ccc(C(=O)Nc2ccnn2C2CCN(C(=O)C3CCOC3)CC2)cc1 (configuration not stated),-18,-1,-2,18,1,nt,
COC(=O)c1cc(C(=O)OCC(=O)N(C)c2ccccc2)cc([N+](=O)[O-])c1,14,-1,-7,-14,-3,nt,

# Screens deposited in PubChem BioAssay by several laboratories.
